Tests used:
Type in all cases: functional, cell-based
[1] = biological target: Melanocortin receptor 4 (Mus musculus) (UniProt P56450); test: Agonist activity at mouse melanocortin receptor 4 expressed in HEK293 cells assessed as stimulation of intracellular cAMP accumulation at 10 uM incubated for 24 hrs by beta-galactosidase reporter gene assay relative to control
Procedure, shortened: (§1)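 After lysis, ONPG hydrolysis was read at 405 nm and normalized to Bradford protein and maximal NDP-MSH response. Duplicates, ≥3 independent experiments; 100 μM dropped from fits where toxic.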

[2] = biological target: Melanocortin receptor 5 (Mus musculus, UniProt P41149); test: Agonist activity at mouse melanocortin receptor 5 expressed in HEK293 cells assessed as stimulation of intracellular cAMP accumulation incubated for 24 hrs by beta-galactosidase reporter gene assay
[3] = biological target: T1, Melanocortin receptor 3 (Mus musculus, UniProt P33033); test: Agonist activity at mouse melanocortin receptor 3 expressed in HEK293 cells assessed as stimulation of intracellular cAMP accumulation incubated for 24 hrs by beta-galactosidase reporter gene assay
[4] = biological target: Melanocyte-stimulating hormone receptor (Mus musculus, UniProt Q01727); test: Agonist activity at mouse melanocortin receptor 1 expressed in HEK293 cells assessed as stimulation of intracellular cAMP accumulation incubated for 24 hrs by beta-galactosidase reporter gene assay
[5] = biological target: Melanocortin receptor 3 (Mus musculus) (UniProt P33033); test: Agonist activity at mouse melanocortin receptor 3 expressed in HEK293 cells assessed as stimulation of intracellular cAMP accumulation at 10 uM incubated for 24 hrs by beta-galactosidase reporter gene assay relative to control; procedure, shortened: as §1
[6] = biological target: T2, Melanocortin receptor 4 (Mus musculus, UniProt P56450); test: Agonist activity at mouse melanocortin receptor 4 expressed in HEK293 cells assessed as stimulation of intracellular cAMP accumulation incubated for 24 hrs by beta-galactosidase reporter gene assay; procedure, shortened: as §1
[7] = biological target: Melanocyte-stimulating hormone receptor (Mus musculus) (UniProt Q01727); test: Agonist activity at mouse melanocortin receptor 1 expressed in HEK293 cells assessed as stimulation of intracellular cAMP accumulation at 10 uM incubated for 24 hrs by beta-galactosidase reporter gene assay relative to control; procedure, shortened: as §1
[8] = biological target: T1, Melanocortin receptor 3; test: Antagonist activity at mouse melanocortin receptor 3 expressed in HEK293 cells assessed as inhibition of NDP-MSH-induced intracellular cAMP accumulation incubated for 24 hrs by beta-galactosidase reporter gene assay
[9] = biological target: Melanocortin receptor 5 (Mus musculus) (UniProt P41149); test: Agonist activity at mouse melanocortin receptor 5 expressed in HEK293 cells assessed as stimulation of intracellular cAMP accumulation at 10 uM incubated for 24 hrs by beta-galactosidase reporter gene assay relative to control; conditions: filed as agonist, time 6.0 hrs, in the assay text read “6 hrs” for “24 hrs”; procedure, shortened: as §1
[10] = biological target: T2, Melanocortin receptor 4; test: Antagonist activity at mouse melanocortin receptor 4 expressed in HEK293 cells assessed as inhibition of NDP-MSH-induced intracellular cAMP accumulation incubated for 24 hrs by beta-galactosidase reporter gene assay; conditions: read-out: pA2 (converted)

Sequence of Melanocortin receptor 5 (P41149 whole entry): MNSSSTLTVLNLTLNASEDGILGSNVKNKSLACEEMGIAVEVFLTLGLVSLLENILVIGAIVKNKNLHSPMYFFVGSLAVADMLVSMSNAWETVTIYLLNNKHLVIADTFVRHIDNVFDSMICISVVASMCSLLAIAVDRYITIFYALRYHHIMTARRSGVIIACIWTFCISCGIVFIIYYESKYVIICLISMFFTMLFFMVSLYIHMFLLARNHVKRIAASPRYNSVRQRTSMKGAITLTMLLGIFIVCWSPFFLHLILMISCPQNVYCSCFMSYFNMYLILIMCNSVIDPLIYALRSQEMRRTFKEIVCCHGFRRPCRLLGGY
Sequence of Melanocortin receptor 3 (Mus musculus) (P33033 whole entry): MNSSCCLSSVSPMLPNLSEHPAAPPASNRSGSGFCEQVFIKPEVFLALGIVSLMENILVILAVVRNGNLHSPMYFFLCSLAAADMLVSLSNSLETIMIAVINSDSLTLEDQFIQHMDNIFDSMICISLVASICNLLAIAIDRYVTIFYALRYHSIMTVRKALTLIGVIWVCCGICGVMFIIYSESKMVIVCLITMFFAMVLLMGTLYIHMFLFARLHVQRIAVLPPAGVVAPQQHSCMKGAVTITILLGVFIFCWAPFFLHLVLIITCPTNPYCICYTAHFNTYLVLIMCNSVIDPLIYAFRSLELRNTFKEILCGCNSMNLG
T1 sequence (P33033 whole entry): as above
Sequence of Melanocyte-stimulating hormone receptor (Q01727 whole entry): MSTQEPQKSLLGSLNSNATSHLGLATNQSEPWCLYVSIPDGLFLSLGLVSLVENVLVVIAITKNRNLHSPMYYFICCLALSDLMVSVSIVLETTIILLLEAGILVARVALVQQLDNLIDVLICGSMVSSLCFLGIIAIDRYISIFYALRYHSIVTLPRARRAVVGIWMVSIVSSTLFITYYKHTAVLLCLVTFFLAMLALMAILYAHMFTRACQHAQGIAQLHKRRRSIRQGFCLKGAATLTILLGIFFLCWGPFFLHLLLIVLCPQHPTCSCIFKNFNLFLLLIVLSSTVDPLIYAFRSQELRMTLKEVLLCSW
Sequence of Melanocyte-stimulating hormone receptor (Mus musculus) (Q01727 whole entry, looked up): as the sequence (Q01727 whole entry) above
T2 sequence (P56450 whole entry): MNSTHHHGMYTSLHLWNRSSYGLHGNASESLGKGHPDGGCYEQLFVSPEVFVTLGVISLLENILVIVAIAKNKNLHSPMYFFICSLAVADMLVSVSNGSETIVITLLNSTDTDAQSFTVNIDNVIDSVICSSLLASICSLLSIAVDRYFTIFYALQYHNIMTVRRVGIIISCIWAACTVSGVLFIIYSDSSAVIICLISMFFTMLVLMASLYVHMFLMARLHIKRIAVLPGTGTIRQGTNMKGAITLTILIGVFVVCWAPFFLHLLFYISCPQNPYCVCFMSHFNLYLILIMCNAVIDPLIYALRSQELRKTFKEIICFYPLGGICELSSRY
Sequence of Melanocortin receptor 4 (Mus musculus) (P56450 whole entry): as above
Sequence of Melanocortin receptor 5 (Mus musculus) (P41149 whole entry): as the sequence (P41149 whole entry) above

Row | Compound | Emax ([1]; filed as agonist) [%] | EC50 [2] [nM] | EC50 [3] [nM] | EC50 [4] [nM] | Emax ([5]; filed as agonist) [%] | other results
1 | CC(C)[C@@H]1CNC(=N)N1C[C@@H]1CCCN1C[C@@H](CC1CCCCC1)N1C[C@@H](C(C)C)N(CC23CC4CC(CC(C4)C2)C3)C1=N | 40 | 580 | 3700 | 300 |  | 
2 | CC(C)C[C@@H]1CNC(=N)N1C[C@@H]1CCCN1C[C@@H](Cc1ccccc1)N1C[C@@H](C(C)C)N(CC2CCC(C(C)(C)C)CC2)C1=N (stereo not given in full) |  | 560 |  | 6800 | 62 | 
3 | CC(C)[C@@H]1CNC(=N)N1C[C@@H]1CCCN1C[C@@H](Cc1ccccc1)N1C[C@@H](C(C)C)N(CC2CCC(C(C)(C)C)CC2)C1=N (stereo not given in full) |  | 600 |  | 29100 | 68 | 
4 | CCC[C@@H]1CN([C@H](Cc2ccccc2)CN2CCC[C@H]2CN2C(=N)NC[C@H]2CC(C)C)C(=N)N1CC12CC3CC(CC(C3)C1)C2 |  | 610 |  | 7000 | 74 | EC50 [6]: 1330 nM
5 | CC(C)CCCN1C(=N)N([C@H](Cc2ccccc2)CN2CCC[C@H]2CN2C(=N)NC[C@H]2CC(C)C)C[C@H]1[C@@H](C)O |  |  |  |  |  | Emax ([7]; filed as agonist): 62%; EC50 [8]: > 100000 nM; Emax [9]: 77%
6 | CCC[C@@H]1CN([C@H](CC2CCCCC2)CN2CCC[C@H]2CN2C(=N)NC[C@H]2C(C)C)C(=N)N1CC1CCC(C(C)(C)C)CC1 (stereo not given in full) | 50 | 540 | 350 |  |  | Kb [10]: 1580 nM; Emax ([7]; filed as agonist): 51%
7 | CC(C)CCCN1C(=N)N([C@H](Cc2ccccc2)CN2CCC[C@H]2CN2C(=N)NC[C@H]2C(C)C)C[C@H]1[C@@H](C)O |  |  |  |  |  | Emax ([7]; filed as agonist): 51%; EC50 [8]: > 100000 nM; Emax [9]: 40%
8 | CC(C)CCCN1C(=N)N([C@H](CC2CCCCC2)CN2CCC[C@H]2CN2C(=N)NC[C@H]2CC(C)C)C[C@H]1C(C)C | 51 | 1850 |  |  |  | Emax [5]: 33%; Emax ([7]; filed as agonist): 50%
9 | CCC[C@@H]1CN([C@H](CC2CCCCC2)CN2CCC[C@H]2CN2C(=N)NC[C@H]2CC(C)C)C(=N)N1CCCC(C)C |  | 1800 |  | 2300 | 58 | EC50 [6]: 6700 nM
10 | CC(C)C[C@@H]1CNC(=N)N1C[C@@H]1CCCN1C[C@@H](CC1CCCCC1)N1C[C@@H]([C@@H](C)O)N(CC23CC4CC(CC(C4)C2)C3)C1=N | 55 | 340 | 240 | 330 |  | EC50 [6]: 650 nM
11 | CCC[C@@H]1CN([C@H](CC2CCCCC2)CN2CCC[C@H]2CN2C(=N)NC[C@H]2C(C)C)C(=N)N1CCCC(C)C | 40 | 1040 |  |  | 51 | Emax ([7]; filed as agonist): 51%
12 | CC(C)C[C@@H]1CNC(=N)N1C[C@@H]1CCCN1C[C@@H](Cc1ccccc1)N1C[C@@H]([C@@H](C)O)N(CC2CCC(C(C)(C)C)CC2)C1=N (stereo not given in full) |  | 530 | 310 |  |  | Emax ([7]; filed as agonist): 58%
13 | CCC[C@@H]1CN([C@H](Cc2ccccc2)CN2CCC[C@H]2CN2C(=N)NC[C@H]2C(C)C)C(=N)N1CC1CCC(C(C)(C)C)CC1 (stereo not given in full) |  | 940 | 6200 | 2300 |  | Emax [1]: 27%
14 | O=C(N[C@@H](Cc1ccc(Cl)cc1)C(=O)N1CCC(Cn2cncn2)(C2CCCCC2)CC1)[C@H]1Cc2ccccc2CN1 |  |  |  |  |  | EC50 [6]: 0.9 nM
15 | CC(C)[C@@H]1CNC(=N)N1C[C@@H]1CCCN1C[C@@H](Cc1ccccc1)N1C[C@@H]([C@@H](C)O)N(CC2CCC(C(C)(C)C)CC2)C1=N (stereo not given in full) |  | 490 | 420 | 600 |  | Kb [10]: 316 nM
16 | CC(C)CCCN1C(=N)N([C@H](Cc2ccccc2)CN2CCC[C@H]2CN2C(=N)NC[C@H]2C(C)C)C[C@H]1C(C)C |  | 1600 |  | 10200 |  | Emax [1]: 21%; EC50 [8]: > 100000 nM
17 | CC(C)C[C@@H]1CNC(=N)N1C[C@@H]1CCCN1C[C@@H](CC1CCCCC1)N1C[C@@H]([C@@H](C)O)N(CC2CCC(C(C)(C)C)CC2)C1=N (stereo not given in full) | 45 | 140 | 210 | 300 |  | EC50 [6]: 270 nM
18 | CC(C)CCCN1C(=N)N([C@H](CC2CCCCC2)CN2CCC[C@H]2CN2C(=N)NC[C@H]2CC(C)C)C[C@H]1[C@@H](C)O | 10 | 630 |  | 7300 | 58 | 
19 | CC(C)[C@@H]1CNC(=N)N1C[C@@H]1CCCN1C[C@@H](CC1CCCCC1)N1C[C@@H]([C@@H](C)O)N(CC23CC4CC(CC(C4)C2)C3)C1=N | 49 | 600 | 370 | 200 |  | Kb [10]: 1580 nM
20 | CCC[C@@H]1CN([C@H](Cc2ccccc2)CN2CCC[C@H]2CN2C(=N)NC[C@H]2CC(C)C)C(=N)N1CC1CCC(C(C)(C)C)CC1 (stereo not given in full) |  | 480 |  |  | 73 | Emax [1]: 28%; Emax [7]: 38%
21 | CC(C)[C@@H]1CNC(=N)N1C[C@@H]1CCCN1C[C@@H](CC1CCCCC1)N1C[C@@H]([C@@H](C)O)N(CC2CCC(C(C)(C)C)CC2)C1=N (stereo not given in full) | 41 | 150 | 220 | 300 |  | Kb [10]: 1260 nM

Now from value to compound, other results behind:

Row | Emax ([1]; filed as agonist) [%] | EC50 [2] [nM] | EC50 [3] [nM] | EC50 [4] [nM] | Emax ([5]; filed as agonist) [%] | Compound | other results
22 | 50 | 500 |  | 570 | 70 | CC(C)C[C@@H]1CNC(=N)N1C[C@@H]1CCCN1C[C@@H](CC1CCCCC1)N1C[C@@H](C(C)C)N(CC23CC4CC(CC(C4)C2)C3)C1=N | 
23 |  | 740 | 5200 | 700 |  | CC(C)CCCN1C(=N)N([C@H](CC2CCCCC2)CN2CCC[C@H]2CN2C(=N)NC[C@H]2C(C)C)C[C@H]1[C@@H](C)O | 
24 | 75 | 180 | 360 | 440 |  | CC(C)[C@@H]1CNC(=N)N1C[C@@H]1CCCN1C[C@@H](Cc1ccccc1)N1C[C@@H]([C@@H](C)O)N(CC23CC4CC(CC(C4)C2)C3)C1=N | EC50 [6]: 580 nM; Kb [10]: 1580 nM
25 |  | 560 |  |  | 69 | CC(C)C[C@@H]1CNC(=N)N1C[C@@H]1CCCN1C[C@@H](CC1CCCCC1)N1C[C@@H](C(C)C)N(CC2CCC(C(C)(C)C)CC2)C1=N (stereo not given in full) | Kb [10]: 3160 nM; Emax ([7]; filed as agonist): 54%
26 | 65 | 530 |  | 500 | 75 | CCC[C@@H]1CN([C@H](CC2CCCCC2)CN2CCC[C@H]2CN2C(=N)NC[C@H]2CC(C)C)C(=N)N1CC1CCC(C(C)(C)C)CC1 (stereo not given in full) | 
27 | 10 | 1260 |  |  |  | CC(C)CCCN1C(=N)N([C@H](Cc2ccccc2)CN2CCC[C@H]2CN2C(=N)NC[C@H]2CC(C)C)C[C@H]1C(C)C | 
28 |  | 510 | 4300 | 290 |  | CC(C)[C@@H]1CNC(=N)N1C[C@@H]1CCCN1C[C@@H](CC1CCCCC1)N1C[C@@H](C(C)C)N(CC2CCC(C(C)(C)C)CC2)C1=N (stereo not given in full) | Emax [1]: 28%
29 |  | 0.7 |  |  |  | CSCC[C@H](NC(=O)[C@H](CO)NC(=O)[C@H](Cc1ccc(O)cc1)NC(=O)[C@@H](N)CO)C(=O)N[C@@H](CCC(=O)O)C(=O)N[C@@H](Cc1c[nH]cn1)C(=O)N[C@@H](Cc1ccccc1)C(=O)N[C@@H](CCCN=C(N)N)C(=O)N[C@@H](Cc1c[nH]c2ccccc12)C(=O)NCC(=O)N[C@@H](CCCCN)C(=O)N1CCC[C@H]1C(=O)N[C@H](C(=O)O)C(C)C | EC50 [6]: 1.6 nM
30 | 51 | 470 |  |  | 67 | CCC[C@@H]1CN([C@H](CC2CCCCC2)CN2CCC[C@H]2CN2C(=N)NC[C@H]2CC(C)C)C(=N)N1CC12CC3CC(CC(C3)C1)C2 | Emax ([7]; filed as agonist): 70%
31 | 58 | 810 | 360 |  |  | CC(C)C[C@@H]1CNC(=N)N1C[C@@H]1CCCN1C[C@@H](Cc1ccccc1)N1C[C@@H]([C@@H](C)O)N(CC23CC4CC(CC(C4)C2)C3)C1=N | Kb [10]: 1580 nM; Emax ([7]; filed as agonist): 41%
32 | 51 | 1700 |  | 6100 | 51 | CC(C)CCCN1C(=N)N([C@H](CC2CCCCC2)CN2CCC[C@H]2CN2C(=N)NC[C@H]2C(C)C)C[C@H]1C(C)C | 
33 | 54 | 660 | 4000 | 47800 |  | CC(C)[C@@H]1CNC(=N)N1C[C@@H]1CCCN1C[C@@H](Cc1ccccc1)N1C[C@@H](C(C)C)N(CC23CC4CC(CC(C4)C2)C3)C1=N | 
34 |  | 440 |  | 15500 | 67 | CC(C)C[C@@H]1CNC(=N)N1C[C@@H]1CCCN1C[C@@H](Cc1ccccc1)N1C[C@@H](C(C)C)N(CC23CC4CC(CC(C4)C2)C3)C1=N | EC50 [6]: 8200 nM
35 | 41 | 2030 |  | 22900 |  | CCC[C@@H]1CN([C@H](Cc2ccccc2)CN2CCC[C@H]2CN2C(=N)NC[C@H]2C(C)C)C(=N)N1CCCC(C)C | EC50 [8]: > 100000 nM

Reference: ChEMBL document CHEMBL4834429, “Discovery of Nanomolar Melanocortin-3 Receptor (MC3R)-Selective Small Molecule Pyrrolidine Bis-Cyclic Guanidine Agonist Compounds Via a High-Throughput "Unbiased" Screening Campaign” (J Med Chem, 2021)
